Results taken from PMC6447837 (Cancer Science, 2019).

How the values were obtained:
Lyn = Lyn (Homo sapiens, UniProt P07948); test: Radiometric kinase IC50 assay; format: biochemical
Lck = Lck (Homo sapiens, UniProt P06239); test: Radiometric kinase IC50 assay; format: biochemical
CFPAC = test: MTT antiviability assay; format: cell-based; settings: Homo sapiens, 72 h
HPAC = test: MTT antiviability assay; format: cell-based; settings: Homo sapiens, 72 h
MCF‐7 = test: MTT antiviability assay; format: cell-based; settings: Homo sapiens, MCF7, 72 h
205 other kinases = test: Radiometric kinase assay, remaining panel; format: biochemical, human; settings: 205 other kinases of the panel; did not show activity
Aspc‐1 cells [1] = test: Colony formation assay; format: cell-based, human; settings: 14 days
Outline: (§1)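 Cells were seeded at 5000-8000 per well and treated with test compound the next day, from DMSO stocks diluted in medium. Medium with vehicle or compound was replaced every 4 days. Cells were then methanol-fixed and crystal violet-stained. Colonies of more than 50 cells were counted under an inverted microscope and expressed as a percentage of colony numbers. Mean of n = 3, with SD.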

Bxpc‐3 cells [2] = test: Colony formation assay; format: cell-based, human; settings: 18 days
Outline: as §1

Aspc‐1 cells [3] = test: EdU incorporation; format: cell-based, human; settings: 24 hours
Outline: (§2)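 Cells were seeded overnight at 5000-8000 per well in 96-well plates, then exposed to test compound for 24 h. Cells were then incubated with EdU followed by Hoechst, using a commercial kit per manufacturer's instructions. EdU marks proliferating cells and Hoechst marks nuclei. The read-out was the percentage of EdU-positive cells, as mean of n = 3 with SD.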

Bxpc‐3 cells [4] = test: EdU incorporation; format: cell-based, human; settings: 24 hours
Outline: as §2

AKT = test: Western blot, AKT phosphorylation; format: cell-based, human; settings: Aspc‐1 and Bxpc‐3 cells, 12 hours
Outline: (§3)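 Aspc-1 and Bxpc-3 cells were grown overnight in complete medium and treated with test compound for 12 h. Cells were lysed in RIPA buffer and protein was quantified. Lysates were run on SDS-PAGE and transferred to PVDF, then blocked 2 h in TBS-T with 5% non-fat milk. Blots were probed for pAKT Ser473, pERK Thr202/Tyr204, pSTAT3 Tyr705, the matching total proteins and β-actin. Detection was by enhanced chemiluminescence.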

STAT3 [5] = test: Western blot, STAT3 phosphorylation; format: cell-based, human; settings: Aspc‐1 and Bxpc‐3 cells, 12 hours
Outline: as §3

Bxpc‐3 xenograft = test: Subcutaneous xenograft model; format: in vivo, NOD‐SCID mice; settings: Bxpc‐3 model
Outline: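 Female NOD‑SCID mice bearing s.c. right‑flank tumors (5 × 10⁶–1 × 10⁷ cells injected) were randomized at 100–200 mm³ (6–7 per group). They received test compound in 25% PEG400/5% DMSO/water by oral gavage once daily for 18 days, or vehicle. Tumors were measured by caliper every 3 days, with volume = length × width² × 0.5.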

Src = test: Immunohistochemistry of xenograft tumor tissues; format: in vivo, NOD‐SCID mice; settings: Aspc‐1 and Bxpc‐3 models; LY‐1816 and dasatinib 40 mg/kg/d p.o., gemcitabine 80 mg/kg/wk; IHC
STAT3 [6] = test: Immunohistochemistry of xenograft tumor tissues; format: in vivo, NOD‐SCID mice; settings: Aspc‐1 and Bxpc‐3 models; LY‐1816 and dasatinib 40 mg/kg/d p.o., gemcitabine 80 mg/kg/wk; IHC
Outline: (§4)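 Six-week-old female NOD-SCID mice received 5 × 10⁶ to 1 × 10⁷ cells s.c. in the right flank. Treatment began at about 200 mm³. Test compound (40 mg/kg/d) was given once daily by oral gavage in 25% PEG400 plus 5% DMSO in water. Tumors were resected at the end of dosing. Frozen sections were immunostained and imaged by light microscopy.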

FOSL1 = test: Immunohistochemistry of xenograft tumor tissues; format: in vivo, NOD‐SCID mice; settings: Aspc‐1 and Bxpc‐3 models; LY‐1816 and dasatinib 40 mg/kg/d p.o., gemcitabine 80 mg/kg/wk; IHC
Outline: as §4

Aspc‐1 cells [7] = test: Wound healing assay; format: cell-based, human; settings: 18 hours
Bxpc‐3 cells [8] = test: Transwell invasion assay; format: cell-based, human
Outline: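 Inserts were precoated with polymerized collagen type I. Cells were seeded on the insert bottom in serum‑free medium with serial dilutions of test compound or vehicle, with 10% FBS medium in the lower chamber. After one day, cells were stained with calcein‑AM and optical sections taken at 10‑μm intervals. Invasion was scored as cells moving >20 μm into collagen; n = 3, mean with SD.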

[9] = tested on: Miapaca‐2 metastatic model; test: Experimental metastasis assay; format: in vivo, NOD‐SCID mice; settings: 40 mg/kg/d
Outline: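 Miapaca‑2 cells (5 × 10⁶) were injected into the tail vein of 5‑ to 6‑week‑old female NOD‑SCID mice. Mice were randomized immediately into 5 groups of 6 and given test compound p.o. at 20 or 40 mg/kg, comparators, or vehicle. […] Kaplan–Meier analysis used a log rank test against control.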

HCC1937 = settings: HCC1937, Triple negative breast cancer; mean ± SD; ref Zhang et al (2016) 35; cited from earlier work
MDA‐MB‐415 = settings: MDA‐MB‐415, Breast cancer; ref Zhang et al (2016) 35; cited from earlier work
ZR‐75‐1 = settings: ZR‐75‐1, Breast cancer; ref Zhang et al (2016) 35; cited from earlier work
SMMC7721 = settings: SMMC7721, Hepatocarcinoma; ref Zhang et al (2016) 35; cited from earlier work
MV4‐11 = settings: MV4‐11, Leukemia; mean ± SD; ref Zhang et al (2016) 35; cited from earlier work
DU145 = settings: DU145, Prostate carcinoma; ref Zhang et al (2016) 35; cited from earlier work
L929 = settings: L929, Mouse fibroblast (normal cell line); ref Zhang et al (2016) 35; cited from earlier work
LO2 = settings: LO2, Human hepatic cells (normal cell line); ref Zhang et al (2016) 35; cited from earlier work

Lyn, sequence (P07948 whole entry): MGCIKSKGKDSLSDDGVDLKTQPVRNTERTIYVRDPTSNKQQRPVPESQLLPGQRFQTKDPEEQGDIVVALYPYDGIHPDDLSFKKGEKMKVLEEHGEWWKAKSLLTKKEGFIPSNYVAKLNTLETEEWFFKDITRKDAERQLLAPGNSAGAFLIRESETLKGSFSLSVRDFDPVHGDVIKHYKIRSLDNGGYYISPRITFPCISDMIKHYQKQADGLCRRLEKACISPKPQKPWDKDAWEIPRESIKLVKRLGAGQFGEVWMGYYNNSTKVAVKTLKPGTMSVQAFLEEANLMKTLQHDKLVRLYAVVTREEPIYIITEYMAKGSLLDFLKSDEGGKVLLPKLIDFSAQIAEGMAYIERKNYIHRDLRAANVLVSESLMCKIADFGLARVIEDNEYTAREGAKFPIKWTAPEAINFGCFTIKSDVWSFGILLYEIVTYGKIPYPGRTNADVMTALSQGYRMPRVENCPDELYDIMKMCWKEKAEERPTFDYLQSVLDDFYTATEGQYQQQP
Lck, sequence (P06239 whole entry): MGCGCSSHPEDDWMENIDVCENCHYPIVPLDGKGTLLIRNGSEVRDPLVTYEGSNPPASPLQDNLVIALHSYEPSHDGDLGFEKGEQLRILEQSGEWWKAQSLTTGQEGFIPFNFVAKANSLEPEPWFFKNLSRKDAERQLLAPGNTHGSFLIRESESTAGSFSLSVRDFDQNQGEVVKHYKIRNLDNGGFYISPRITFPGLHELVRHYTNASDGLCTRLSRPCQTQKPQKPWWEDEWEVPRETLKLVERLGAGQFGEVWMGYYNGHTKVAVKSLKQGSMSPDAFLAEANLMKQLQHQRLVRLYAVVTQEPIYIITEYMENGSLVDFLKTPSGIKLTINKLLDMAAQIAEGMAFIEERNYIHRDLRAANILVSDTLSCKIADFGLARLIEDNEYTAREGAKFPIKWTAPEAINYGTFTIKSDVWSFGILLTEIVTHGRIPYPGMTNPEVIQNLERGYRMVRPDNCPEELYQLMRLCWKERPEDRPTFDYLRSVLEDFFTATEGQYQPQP

## Cc1ccc(NC(=O)c2ccc(C)c(C(F)(F)F)c2)cc1C#Cc1nn(C2CCC(O)CC2)c2ncnc(N)c12 (stereo not shown) [LY‐1816, N‐(3‐((4‐amino‐1‐(4‐hydroxycyclohexyl)‐1H‐pyrazolo[3,4‐d]pyrimidin‐3‐yl)ethynyl)‐4‐methylphenyl)‐4‐methyl‐3‐(trifluoromethyl)benzamide]
Lyn
  IC50: 4 nM
Lck
  IC50: 14 nM
CFPAC
  IC50: 96 ± 60 nM
HPAC
  IC50: 45 ± 4 nM
MCF‐7
  IC50: > 10000 nM
205 other kinases
  IC50: > 10000 nM
Aspc‐1 cells [1]
  colony growth: significantly inhibited the colony growth
Bxpc‐3 cells [2]
  colony growth: significantly inhibited the colony growth
Aspc‐1 cells [3]
  DNA replication (EdU): dose‐dependently suppress the DNA replication
Bxpc‐3 cells [4]
  DNA replication (EdU): dose‐dependently suppress the DNA replication
AKT
  phosphorylation of AKT: very weak or no impact on the phosphorylation of ERK and AKT
STAT3 [5]
  phosphorylation of STAT3: significantly inhibit STAT3 phosphorylation
Bxpc‐3 xenograft; 40 mg/kg daily, orally, 18 days
  tumor‐inhibition rate: > 90%
Bxpc‐3 xenograft; LY‐1816 20 or 40 mg/kg/d p.o., dasatinib 40 mg/kg/d p.o., gemcitabine 80 mg/kg once a week
  antitumor activity: dose‐dependent tumor inhibitory activities
Src
  phosphorylation of Src in tumor tissues: evidently reduced the phosphorylation of Src and STAT3
STAT3 [6]
  phosphorylation of STAT3 in tumor tissues: evidently reduced the phosphorylation of Src and STAT3
FOSL1
  expression of FOSL1 in tumor tissues: evidently reduced
Aspc‐1 cells [7]
  cell migration: dose‐dependently reduced cell migration
Bxpc‐3 cells [8]
  cell invasion: significantly suppressed the invasion
[9]
  mice alive at day 105: 33%
HCC1937
  IC50: 455 ± 87 nM
MDA‐MB‐415
  IC50: ~10000 nM
ZR‐75‐1
  IC50: ~10000 nM
SMMC7721
  IC50: > 10000 nM
MV4‐11
  IC50: 138 ± 15 nM
DU145
  IC50: > 10000 nM
L929
  IC50: > 10000 nM
LO2
  IC50: > 10000 nM
